{"source": "ChEMBL document CHEMBL1165950", "about": "“Design and synthesis of new potent anticancer pyrazoles with high FLT3 kinase inhibitory selectivity” (Bioorg Med Chem, 2010)", "format_in_all_cases": "functional", "key": {"NCI-H460": {"system": "NCI-H460", "assay": "Cytotoxicity against human NCI-H460 cells assessed as cell growth at 10 uM after 48 hrs by sulforhodamine B assay", "details": "NCI-H460, 48 h, read-out: Activity"}, "COLO 205": {"system": "COLO 205", "assay": "Cytotoxicity against human COLO205 cells assessed as cell growth at 100 nM after 48 hrs by sulforhodamine B assay", "details": "COLO 205, 48 h, read-out: Activity"}, "OVCAR-4": {"system": "OVCAR-4", "assay": "Cytotoxicity against human OVCAR4 cells assessed as cell growth at 1 uM after 48 hrs by sulforhodamine B assay", "details": "OVCAR-4, 48 h, read-out: Activity"}, "MDA-MB-468": {"system": "MDA-MB-468", "assay": "Cytotoxicity against human MDA-MB-468 cells assessed as cell growth at 0.001 uM after 48 hrs by sulforhodamine B assay", "details": "MDA-MB-468, 48 h, read-out: Activity"}, "NCI-H322M": {"system": "NCI-H322M", "assay": "Cytotoxicity against human NCI-H322M cells assessed as cell growth at 10 uM after 48 hrs by sulforhodamine B assay", "details": "read-out: Activity"}, "HT-29": {"system": "HT-29", "assay": "Cytotoxicity against human HT-29 cells assessed as cell growth at 0.01 uM after 48 hrs by sulforhodamine B assay", "details": "HT-29, 48 h, read-out: Activity"}, "M14": {"system": "M14", "assay": "Cytotoxicity against human M14 cells assessed as cell growth at 0.01 uM after 48 hrs by sulforhodamine B assay", "details": "M14, 48 h, read-out: Activity"}, "[1]": {"assay": "Cytotoxicity against human Hs 578T cells assessed as cell growth at 1 uM after 48 hrs by sulforhodamine B assay", "details": "read-out: Activity"}, "T47D": {"system": "T47D", "assay": "Cytotoxicity against human T47D cells assessed as cell growth at 0.01 uM after 48 hrs by sulforhodamine B assay", "details": "read-out: Activity"}, "[2]": {"assay": "Cytotoxicity against human RPMI8266 cells assessed as cell growth at 1 uM after 48 hrs by sulforhodamine B assay", "details": "read-out: Activity"}, "BT-549": {"system": "BT-549", "assay": "Cytotoxicity against human BT549 cells assessed as cell growth at 1 uM after 48 hrs by sulforhodamine B assay", "details": "BT-549, 48 h, read-out: Activity", "summary_of_the_method": "(§1)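 NCI-60 five-dose screen. Cells were grown in RPMI 1640 with 5% FBS and 2 mM L-glutamine, plated at 5000–40,000 cells/well and preincubated for 24 h. Time-zero plates were TCA-fixed. DMSO-solubilized drug was added at five concentrations (10-fold or ½-log serial dilutions) for 48 h at 37 °C, 5% CO2. Cells were TCA-fixed, stained with 0.4% SRB and read at 515 nm. Percent growth used time-zero, control and test absorbances.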"}, "MDA-MB-231 [3]": {"system": "MDA-MB-231", "assay": "Cytotoxicity against human MDA-MB-231 cells assessed as cell growth at 100 nM after 48 hrs by sulforhodamine B assay", "details": "MDA-MB-231, 48 h, read-out: Activity"}, "SW-620": {"system": "SW-620", "assay": "Cytotoxicity against human SW620 cells assessed as cell growth at 0.001 uM after 48 hrs by sulforhodamine B assay", "details": "SW-620, 48 h, read-out: Activity"}, "HOP-92": {"system": "HOP-92", "assay": "Cytotoxicity against human HOP92 cells assessed as cell growth at 10 uM after 48 hrs by sulforhodamine B assay", "details": "HOP-92, 48 h, read-out: Activity"}, "SK-OV-3": {"system": "SK-OV-3", "assay": "Cytotoxicity against human SKOV3 cells assessed as cell growth at 10 uM after 48 hrs by sulforhodamine B assay", "details": "SK-OV-3, 48 h, read-out: Activity"}, "SNB-19": {"system": "SNB-19", "assay": "Growth inhibition of human SNB19 cells after 48 hrs by sulforhodamine B assay", "details": "SNB-19, 48 h", "summary_of_the_method": "(§2)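 NCI 60-cell screen, five-dose mode. Cells grown in RPMI 1640 with 5% FBS and 2 mM L-glutamine and plated at 5000-40,000 cells/well according to doubling time. After 24 h preincubation, a Tz plate was TCA-fixed. Five concentrations (10-fold or 1/2 log dilutions) were applied for 48 h at 37 °C. SRB staining read at 515 nm. IC50 taken from [(Ti-Tz)/(C-Tz)]×100 = 50.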"}, "786-0": {"system": "786-0", "assay": "Cytotoxicity against human 786-0 cells assessed as cell growth at 1 uM after 48 hrs by sulforhodamine B assay", "details": "786-0, 48 h, read-out: Activity", "summary_of_the_method": "as §1"}, "ACHN [4]": {"system": "ACHN", "assay": "Cytotoxicity against human ACHN cells assessed as cell growth at 100 nM after 48 hrs by sulforhodamine B assay", "details": "read-out: Activity", "summary_of_the_method": "as §1"}, "UACC-62": {"system": "UACC-62", "assay": "Cytotoxicity against human UACC62 cells assessed as cell growth at 100 nM after 48 hrs by sulforhodamine B assay", "details": "UACC-62, 48 h, read-out: Activity"}, "Malme-3M": {"system": "Malme-3M", "assay": "Growth inhibition of human MALME-3M cells after 48 hrs by sulforhodamine B assay", "summary_of_the_method": "as §2"}, "MDA-MB-231 [5]": {"system": "MDA-MB-231", "assay": "Cytotoxicity against human MDA-MB-231 cells assessed as cell growth at 10 uM", "details": "read-out: Activity", "summary_of_the_method": "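NCI-60 screen: cells grown in RPMI 1640 with 5% FBS and 2 mM L-glutamine, plated at 5000–40,000 cells/well according to doubling time, and preincubated 24 h at 37 °C, 5% CO2. The single 10 µM dose (DMSO stock) was added, then incubated 48 h. Cells were TCA-fixed and stained with 0.4% SRB, read at 515 nm, and growth % calculated against time-zero and control plates.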"}, "A498": {"system": "A498", "assay": "Cytotoxicity against human A498 cells assessed as cell growth at 10 uM", "details": "read-out: Activity", "summary_of_the_method": "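Single-dose NCI-60 screen at 10 µM. Cells were grown in RPMI 1640 with 5% FBS and 2 mM L-glutamine, then treated for 48 h at 37 °C. Protein was measured by SRB staining with absorbance at 515 nm. Percentage growth was recorded, and inhibition percentage was calculated as 100 minus growth percentage.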"}, "SN12C": {"system": "SN12C", "assay": "Cytotoxicity against human SN12C cells assessed as cell growth at 100 nM after 48 hrs by sulforhodamine B assay", "details": "read-out: Activity"}, "HCT-116": {"system": "HCT-116", "assay": "Cytotoxicity against human HCT116 cells assessed as cell growth at 10 uM after 48 hrs by sulforhodamine B assay", "details": "HCT-116, 48 h, read-out: Activity"}, "MOLT-4": {"system": "MOLT-4", "assay": "Cytotoxicity against human MOLT4 cells assessed as cell growth at 0.01 uM after 48 hrs by sulforhodamine B assay", "details": "MOLT-4, 48 h, read-out: Activity"}, "HCT-15": {"system": "HCT-15", "assay": "Growth inhibition of human HCT15 cells after 48 hrs by sulforhodamine B assay", "details": "HCT-15, 48 h", "summary_of_the_method": "as §2"}, "K562": {"system": "K562", "assay": "Growth inhibition of human K562 cells after 48 hrs by sulforhodamine B assay", "details": "K562, 48 h", "summary_of_the_method": "as §2"}, "OVCAR-5": {"system": "OVCAR-5", "assay": "Cytotoxicity against human OVCAR5 cells assessed as cell growth at 10 uM after 48 hrs by sulforhodamine B assay", "details": "OVCAR-5, 48 h, read-out: Activity"}, "ACHN [6]": {"system": "ACHN", "assay": "Cytotoxicity against human ACHN cells assessed as cell growth at 1 uM after 48 hrs by sulforhodamine B assay", "details": "read-out: Activity", "summary_of_the_method": "as §1"}, "SF-295": {"system": "SF-295", "assay": "Cytotoxicity against human SF295 cells assessed as cell growth at 0.001 uM after 48 hrs by sulforhodamine B assay", "details": "SF-295, 48 h, read-out: Activity"}, "[7]": {"details": "read-out: LC50 (the source's name)"}}, "data": [{"smiles": "COc1cc(C)cc(-c2c(-c3ccnc(-c4ccc(N(C)C)cc4)c3)cnn2CC#N)c1", "values": [{"measurement": "growth at 10 µM", "setting": "NCI-H460", "result": -55, "unit": "%"}, {"measurement": "growth at 0.1 µM", "setting": "COLO 205", "result": 7, "unit": "%"}, {"measurement": "growth at 1 µM", "setting": "OVCAR-4", "result": 31, "unit": "%"}, {"measurement": "growth at 0.001 µM", "setting": "MDA-MB-468", "result": 93, "unit": "%"}, {"measurement": "growth at 10 µM", "setting": "NCI-H322M", "result": 21, "unit": "%"}, {"measurement": "growth at 0.01 µM", "setting": "HT-29", "result": 26, "unit": "%"}, {"measurement": "growth at 0.01 µM", "setting": "M14", "result": -19, "unit": "%"}, {"measurement": "growth at 1 µM", "setting": "[1]", "result": 18, "unit": "%"}, {"measurement": "growth at 0.01 µM", "setting": "T47D", "result": 36, "unit": "%"}, {"measurement": "growth at 1 µM", "setting": "[2]", "result": -31, "unit": "%"}, {"measurement": "growth at 1 µM", "setting": "BT-549", "result": -29, "unit": "%"}, {"measurement": "growth at 0.1 µM", "setting": "MDA-MB-231 [3]", "result": -5, "unit": "%"}, {"measurement": "growth at 0.001 µM", "setting": "SW-620", "result": 105, "unit": "%"}, {"measurement": "growth at 10 µM", "setting": "HOP-92", "result": -26, "unit": "%"}, {"measurement": "growth at 10 µM", "setting": "SK-OV-3", "result": 26, "unit": "%"}, {"measurement": "GI50", "setting": "SNB-19", "result": 362, "unit": "nM"}, {"measurement": "TGI", "setting": "SNB-19", "result": "> 100", "unit": "µM"}, {"measurement": "CC50", "setting": "SNB-19; [7]", "result": "> 100", "unit": "µM"}, {"measurement": "growth at 1 µM", "setting": "786-0", "result": 2, "unit": "%"}, {"measurement": "growth at 0.1 µM", "setting": "ACHN [4]", "result": 34, "unit": "%"}, {"measurement": "growth at 0.1 µM", "setting": "UACC-62", "result": 37, "unit": "%"}, {"measurement": "GI50", "setting": "Malme-3M", "result": 59.8, "unit": "nM"}, {"measurement": "TGI", "setting": "Malme-3M", "result": "> 100", "unit": "µM"}, {"measurement": "CC50", "setting": "Malme-3M; [7]", "result": "> 100", "unit": "µM"}, {"measurement": "growth at 10 µM", "setting": "MDA-MB-231 [5]", "result": 18.7, "unit": "%"}, {"measurement": "growth at 10 µM", "setting": "A498", "result": 21.3, "unit": "%"}, {"measurement": "growth at 0.1 µM", "setting": "SN12C", "result": 28, "unit": "%"}, {"measurement": "growth at 10 µM", "setting": "HCT-116", "result": -27, "unit": "%"}, {"measurement": "growth at 0.01 µM", "setting": "MOLT-4", "result": 81, "unit": "%"}, {"measurement": "GI50", "setting": "HCT-15", "result": 76.6, "unit": "nM"}, {"measurement": "TGI", "setting": "HCT-15", "result": "> 100", "unit": "µM"}, {"measurement": "CC50", "setting": "HCT-15; [7]", "result": "> 100", "unit": "µM"}, {"measurement": "GI50", "setting": "K562", "result": 58.4, "unit": "nM"}, {"measurement": "LC50 (50% net cell kill)", "setting": "K562", "result": "> 100", "unit": "µM"}, {"measurement": "TGI", "setting": "K562", "result": 3.82, "unit": "µM"}, {"measurement": "growth at 10 µM", "setting": "OVCAR-5", "result": 97, "unit": "%"}, {"measurement": "growth at 1 µM", "setting": "ACHN [6]", "result": 19, "unit": "%"}, {"measurement": "growth at 0.001 µM", "setting": "SF-295", "result": 83, "unit": "%"}]}]}
